Only some compounds are listed: those with a hit (about 4.8% of all), similar ones and a draw of the others.
697 NFkB inh: inhibitors of the PMA/ionomycin-induced NF-kB reporter in 697 B cells; 697 B-cell NF-kB luciferase reporter, 16 h; inhibition, % at 4 µM; AID 435022; hit rate 0.33% among 330,000; in the data active means inhibition above about 35%
HSF-1 act: increases HSF-1 driven luciferase reporter signal | NIH3T3-HGL HSF-1 luciferase reporter, MG132, 8 h; 100% = twice DMSO control signal | activation, % at 9 µM | hit rate 1.7% among 300,000;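 active means mean replicate activation of at least 50% with a set share of replicates each reaching 50%; inconclusive means only one of those two conditions met; inactive means mean below 50% and too few replicates reaching it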
Jurkat NFkB inh: lowers PMA/ionomycin-induced NF-kB signal in Jurkat cells | PMA/ionomycin-induced NF-kB luciferase reporter, luminescence | inhibition, % at 4 µM | hit rate 0.53% among 330,000; in the data active means inhibition above about 50%
T cruzi repl: T. cruzi replication inhibition | T. cruzi beta-gal in NIH3T3, luminescence, 90 h | inhibition, % (concentration not given with the values) | hit rate 1.4% among 300,000;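 active means mean inhibition across valid replicates above about 55%, limit read from the data; inconclusive means mean below that limit but half or more replicates reach it; inactive means mean below it, under half of replicates reach it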;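 further: signal also drops with host cell toxicity which is not excluded here; higher percent means less beta-gal luminescence so fewer parasites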
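System – NIH/3T3 host cells with β-galactosidase reporter T. cruzi · Doses – single 50 nL compound addition per well in DMSO · Reagent – 5000 T. cruzi trypomastigotes/well · Medium – Low-serum DMEM with 2% FBS · Timing – ≥90 h infection period, 3 h prior cell attachment · Evaluation – parasite load inhibition, % · Technique – GalScreen luminescence, 60 min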
HSF1 inhib: HSF1 inhibition; NIH3T3-HGL HSE-luciferase, MG132-induced, luminescence 8 h; stronger effect = lower value; activity change, negative = inhibition, % at 7.5 µM (by protocol); hit rate 0.77% among 300,000; AID 2098;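 active means more than half of replicate wells show activity change below -50%, luminescence cut by over half; inconclusive means some wells, but at most half, below -50%; inactive means no replicate well below -50%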;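 further: luciferase reports HSF-1 transcriptional activity via heat shock element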
GPR7 antagonist: blocks human GPR7 receptor signaling; P48145; GPR7-expressing cells, fluorescence antagonist assay; inhibition, % at 4.4 µM; hit rate 1.1% among 290,000; in the data active means inhibition above about 16%, passing the limit was not always enough;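 further: cells stimulated with the agonist NPW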
Target sequence (P48145 whole entry, looked up): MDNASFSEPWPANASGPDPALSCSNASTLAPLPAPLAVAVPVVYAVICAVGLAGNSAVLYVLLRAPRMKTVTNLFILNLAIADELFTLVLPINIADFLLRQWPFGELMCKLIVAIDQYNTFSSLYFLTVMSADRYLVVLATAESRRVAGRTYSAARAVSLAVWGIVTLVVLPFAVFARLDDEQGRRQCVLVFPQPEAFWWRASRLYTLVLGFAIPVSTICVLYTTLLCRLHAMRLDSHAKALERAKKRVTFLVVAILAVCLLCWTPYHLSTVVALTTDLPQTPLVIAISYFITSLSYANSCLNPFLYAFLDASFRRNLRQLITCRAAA
Of the large screens only hits and unclear results are named; the others gave an inactive call.

CCN1CCCC1CN(Cc1cc2ccc(C)cc2[nH]c1=O)C(=S)Nc1cccc(OC)c1 (stereo not drawn)	HSF-1 act 60
COc1ccc(C(=O)C2CCCN(Cc3sc(N4CCCC4)nc3Cl)C2)c(OC)c1 (stereo not drawn)	T cruzi repl 63.1
CNC(=O)c1c(NC(=O)c2nc3ccccc3s2)sc2c1CCC2	HSF-1 act 55
COc1cc(/C=C/C(=O)O[C@H]2[C@H](O[C@@H]3O[C@@H](C)[C@H](O)[C@@H](O)[C@H]3O)[C@@H](O)[C@H](OCCc3ccc(O)c(OC)c3)O[C@@H]2CO)ccc1O	none (no result: HSF-1 act, T cruzi repl, HSF1 inhib, GPR7 antagonist)
CCc1ccc(NC(=O)C2CCCN2c2nn3c(=O)cc(C)nc3s2)cc1 (stereo not drawn)	none
CC(/C=C/c1cccs1)=C\C(=O)O	HSF-1 act 92 (no result: 697 NFkB inh, Jurkat NFkB inh)
CCOc1ncccc1C(=O)Oc1ccc2c(c1)OCO2	none
NNC(=S)Nc1ccccc1Cl	HSF1 inhib -53.5
CC(C)[C@H](NC(=O)[C@H]1N2C(=O)c3ccccc3C2SC1(C)C)C(=O)NCc1ccco1 (stereo partly drawn)	none
O=C(COC(=O)c1cc[n+]([O-])cc1)Nc1c(Cl)cccc1C(F)(F)F	none (no result: GPR7 antagonist)
O=C(/C=C/c1cn(-c2ccccc2)nc1-c1cccc(Cl)c1)N1CCN(c2ccccn2)CC1	T cruzi repl 73
Cn1c(N=Cc2ccc([N+](=O)[O-])cc2)c(N)c(=O)n(C)c1=O	none (no result: 697 NFkB inh, Jurkat NFkB inh, T cruzi repl, GPR7 antagonist)
O=C(O)c1cc(-c2ccc3c(c2)OCO3)nc2ccccc12	none
c1ccc(Nc2nc(NCC3CCCO3)c3ccccc3n2)cc1 (stereo not drawn)	T cruzi repl 93.4 (no result: HSF-1 act, HSF1 inhib)
CC1CCN(c2ccc(NC(=O)C3CCCN3S(=O)(=O)c3ccc(F)cc3)cc2)CC1 (stereo not drawn)	none (no result: HSF-1 act, T cruzi repl, HSF1 inhib, GPR7 antagonist)
COCCNC(=O)CSC1=N/C(=C/c2ccc(Cl)c(Cl)c2)C(=O)N1c1ccccc1F	HSF1 inhib -61
Oc1ccccc1C(Nc1nccs1)c1ccc2cccnc2c1O (stereo not drawn)	T cruzi repl 63, HSF1 inhib -57
CC(C)(CN1CCN(Cc2ccccc2)CC1)NS(=O)(=O)c1ccc(Cl)cc1	none
CCN(CC)S(=O)(=O)c1cnccc1N1CCN(c2cccc(Cl)c2)CC1	T cruzi repl 65
O=C(Nc1ccccn1)c1ccc([N+](=O)[O-])cc1Cl	none
COc1ccc(CCNC(=O)c2cc(COc3c(F)cccc3F)on2)c(OC)c1	none
CN(C)S(=O)(=O)c1ccc(NC(=O)N2CCN(c3cccc(C(F)(F)F)c3)CC2)cc1	T cruzi repl 55
COc1cc(/C=C2/NC(=O)NC2=O)ccc1OCC(=O)Nc1ccc(F)cc1	none
CC(=O)NS(=O)(=O)c1ccc(NC(=O)CCC(=O)Oc2ccc(C)cc2)cc1	none
COc1cccc(NC(=O)c2cccc(C(=O)Nc3cccc(OC)c3)n2)c1	none
CC1(C)Cc2c(c(N3CCOCC3)nc3sc4c(NCc5ccccc5)nnnc4c23)CS1	T cruzi repl 61.6
Cc1oc(=O)c(NC(=O)c2ccc(Cl)cc2)cc1C(=O)c1ccccc1	HSF-1 act 83.3
CCN(CC)C(C)C(=O)Nc1c2c(cc3c1CCC3)CCC2 (stereo not drawn)	none
CNc1cc(C)c(C#N)c2nc3ccccc3n12	none
CCN(CC)S(=O)(=O)c1ccc(N2CCOCC2)c(NC(=O)c2cnccn2)c1	none
CC(C)N1CCN(Cc2cccc3nonc23)CC1CCO (stereo not drawn)	none
Cc1nc2ccccn2c1-c1nnco1	none
CCOc1ccc(OCCC(=O)OCC(=O)Nc2cc(OCC)c(N3CCOCC3)cc2OCC)cc1	HSF-1 act 111.2 (no result: GPR7 antagonist)
COC(=O)Nc1ccc(S(=O)(=O)NC2CCCCC2)cc1	none
O=C1C(Nc2ccc(O)cc2)=C/C(=N/S(=O)(=O)c2cccs2)c2ccccc21	T cruzi repl 58, HSF1 inhib -93 (no result: 697 NFkB inh, Jurkat NFkB inh)
COc1ccc(/C=N/NC(=O)NC23CC4CC(CC(C4)C2)C3)c(OC)c1	none
COc1ccc(-c2[nH]ncc2CNCC(C)(C)N2CCOCC2)cc1F	none
Oc1ccc(Br)cc1/C=N/Nc1nc(N2CCCCC2)nc(N2CCOCC2)n1	T cruzi repl 74
Cc1cc(C)nc(NC(=NCCc2c[nH]c3ccccc23)NC(=O)C(C)(C)C)n1	T cruzi repl 60.8
COc1cc(C2NC(=S)NC(c3ccccc3)=C2C(C)=O)cc(Cl)c1OCC(=O)O (stereo not drawn)	none
O=C(NCCCN1CCOCC1)c1ccc(N2CCOCC2)c([N+](=O)[O-])c1	none
COc1ccc2c(C(=O)c3ccc(C)cc3)n(CCCC(N)=O)[n+]([O-])c2c1	none (no result: GPR7 antagonist)
COc1cccc(/C=N/NC(=O)c2c(C)nc3ccc(Cl)cn23)c1O	none
COc1ccccc1C(=O)N/C(=C\c1cn(S(=O)(=O)N(C)C)c2ccccc12)C(=O)NCCCN1CCOCC1	none
Cc1ccc(S(=O)(=O)CC(=O)N(CCCN(C)C)c2nc3ccc(C)cc3s2)cc1	T cruzi repl 65.1 (no result: GPR7 antagonist)
O=c1c2ccccc2c(C=Nc2ccc(O)cc2)c(O)n1Cc1ccccc1	HSF-1 act 79
C/C(=N\Nc1nc(N2CCOCC2)nc(N2CCOCC2)n1)c1cccs1	none
Cc1cc(-c2ccc(C)c(S(=O)(=O)NCCC(C)N3CCCCCC3)c2)on1 (stereo not drawn)	HSF1 inhib -67
Cc1nn(CCO)c2ncc(C(=O)c3cc(Cl)ccc3O)cc12	none
CCOc1nc(SC(C(C)=O)C(=O)Nc2ccccc2)nc(N(C)C)n1 (stereo not drawn)	HSF-1 act 56.5
COc1ccc(NC(=O)c2cc3cc(OC)ccc3oc2=N)cc1	HSF1 inhib -53
CCOc1ccccc1C(=O)Nc1ccc(NC(=O)c2ccccc2)cc1	HSF1 inhib -79.5
CCOC(=O)c1ccc(NC(=O)c2nc(S(=O)(=O)Cc3ccccc3)ncc2Cl)cc1	none
NNC(=O)CCn1c2ccccc2c2ccccc21	none
CCN1CCN(c2cc(C)c3cc(NC(=O)Cc4ccccc4OC)ccc3n2)CC1	T cruzi repl 71
O=C(Nc1ccc(Cl)c(Cl)c1)Nc1nc(-c2ccccc2)cs1	T cruzi repl 64.0
O=C1COc2ccc3ccccc3c21	none
CN1CCN(CC(C)(C)NS(=O)(=O)c2ccc(Cl)cc2)CC1	T cruzi repl 70.1
COc1ccc(/C=C(\C#N)C(=O)Nc2cc(C)c(Cl)cc2OC)cc1O	HSF1 inhib -64
Cc1ccc(CSc2nc3ncccc3[nH]2)cc1	HSF-1 act 76.9
COc1ccc(S(=O)(=O)NCc2csc(C)n2)cc1OC	none
CCCCN(Cc1cc2cc(OC)ccc2[nH]c1=O)C(=O)c1ccco1	HSF-1 act 76.5
Cc1ccccc1NC(=O)c1c(C)nn(-c2ccccc2)c1Cl	none
O=[N+]([O-])c1ccc(CSc2nc3ccccc3o2)cc1	HSF-1 act 116.9
COc1ccccc1NC(=O)/C=C1\SCC(=O)N1C	T cruzi repl 70.8

High-throughput results (PubChem)
